Published values gathered from unrelated publications.
Protocols differ between the studies behind these lines.
Target: Death-associated protein kinase 2 (DAPK2, Homo sapiens, UniProt Q9UIK4)

Structure (SMILES) | effect on | mode | method | concentration | quantity | value
O=c1[nH]c2ccccc2n1C1CCN(Cc2ccc(-c3[nH]c4cc5ncnc5cc4nc3-c3ccccc3)cc2)CC1 | cell-free assay | – | – | 0.5 µM | remaining signal | 99%
Cn1cncc1[C@@](O)(COc1ccc(C#N)cc1-c1ccc(OC(F)(F)F)cc1)c1ccc(C#N)cc1 | cell-free assay | – | competition with immobilised ligand | 1 µM | remaining binding | 97%
COc1cc(Nc2ncc(F)c(Nc3ccc4c(n3)NC(=O)C(C)(C)O4)n2)cc(OC)c1OC | binding | – | competition with immobilised ligand | 10 µM | inhibition | 95%
Cc1nn(C)cc1-c1nc2c(N3CCN(Cc4ccc(Cl)cc4)CC3)c(Cl)cnc2[nH]1 | binding | – | competition with immobilised ligand | 1 µM | remaining binding | 80%
CC(C)(C)c1cc(C=C(C#N)C#N)cc(Br)c1O | enzyme activity | inhibitor | – | 0.5 µM | remaining activity | 108%
N#CC1(c2ccccn2)CCN(Cc2cc(C(=O)O)c(=O)n3ccccc23)CC1 | cell-free assay | – | competition with immobilised ligand | 1 µM | remaining binding | 99%
Nc1ncc(-c2nc(N3CCOCC3)nc(N3CCOCC3)n2)c(C(F)F)n1 | binding | – | competition with immobilised ligand | 10 µM | remaining binding | 76%
COc1ncccc1-c1cnn2ccc(N3CCN(C(=O)OC(C)C)CC3)nc12 | binding | – | competition with immobilised ligand | 1 µM | remaining binding | 86%
